Data reported in ChEMBL document CHEMBL3763025, “Synthesis of novel diflunisal hydrazide-hydrazones as anti-hepatitis C virus agents and hepatocellular carcinoma inhibitors” (Eur J Med Chem, 2016).
Active and inactive are the calls of the source. The calls are words filed in the database; no cut-off is given here.

Tests used:
Hepacivirus hominis = assay: Inhibition of HCV NS5B RNA dependent RNA polymerase using UTP/[alpha-32P]UTP as substrate at 50 uM after 1 hr by liquid scintillation counter analysis
Hepatitis C virus [1] = assay: Antiviral activity against HCV genotype 2a infected in Huh7.5 FGR-JC1-Rluc2A cells assessed as inhibition of viral replication at 50 uM after 42 hrs by MTS assay relative to control; type: functional; conditions: Hepacivirus hominis, Huh7.5, 42 h, in the assay text read “Renilla luciferase reporter assay” for “MTS assay”
Method in brief: (§1)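 Replicon reporter cells (Huh7/Rep-Feo1b or Huh7.5-FGR-JC1-Rluc2A) grown in DMEM with 10% fetal calf serum and 0.5 mg/mL G418 at 37°C, 5% CO2. Seeded at 1x10^4 per well, compound added 8 h after seeding at 50 µM for 42 h. Luciferase signal expressed relative to equivalent DMSO-treated controls. Average of three independent experiments.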

[2] = Cytotoxicity against human Huh7.5 cells assessed as cell viability after 42 hrs by MTS assay; type: cell-based, Huh-7
Method in brief: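 CC50 measured in parental Huh7.5 cells using the colorimetric MTS assay, with equal amounts of DMSO as control. Mean of three independent experiments with standard deviation.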

Hepatitis C virus [3] = assay: Antiviral activity against HCV genotype 1b infected in Huh7/Rep-Feo1b cells assessed as inhibition of viral replication at 50 uM after 42 hrs by MTS assay relative to control; type: functional, Hepacivirus hominis; conditions: Huh-7, 42 h; method in brief: as §1
Huh-7 [4] = assay: Induction of apoptosis in human HuH7 cells assessed as nuclear condensation at IC50 after 72 hrs by hoechst 33258 staining based fluorescence microscopy; type: functional, cell-based
Huh-7 [5] = assay: Induction of apoptosis in human HuH7 cells assessed as cleavage of PARP protein at IC50 after 72 hrs by Western blot analysis; type: functional, cell-based
Method in brief: (§2)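 Cells plated in 100 mm dishes. […] Western blot probed with anti-PARP to detect cleaved PARP, with β-actin as loading control.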

Hepatitis C virus [6] = assay: Antiviral activity against HCV genotype 1b infected in Huh7/Rep-Feo1b cells assessed as inhibition of viral replication after 42 hrs by MTS assay; type: functional, organism-based, Hepacivirus hominis; conditions: Huh-7, 42 h
Method in brief: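 Huh7/Rep-Feo1b replicon reporter cells kept in DMEM with 10% fetal calf serum and 0.5 mg/mL G418 at 37°C, 5% CO2. Cells seeded at 1x10^4 per well, dosed 8 h later and incubated 42 h with DMSO as control. Luciferase signal read relative to DMSO. EC50 derived from dose-response curves at 8-10 concentrations, mean of three independent experiments with standard deviation.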

[7] = Cytotoxicity against human FOCUS cells assessed as inhibition of cell proliferation after 72 hrs by sulforhodamine B assay; type: functional, cell-based
Method in brief: (§3)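 Liver cancer cells grown in DMEM or RPMI with 10% FCS, 2 mM L-glutamine and penicillin/streptomycin at 37°C, 5% CO2. Plated at 1000-3000 cells per well for 24 h, then exposed to 2.5–40 µM for 72 h. Cells TCA-fixed, stained with 0.4% sulforhodamine B in 1% acetic acid, dye solubilized in 10 mM Tris base, absorbance read at 515 nm. Normalized to DMSO, triplicate.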

Mahlavu = assay: Induction of apoptosis in human Mahlavu cells assessed as cleavage of PARP protein at IC50 after 72 hrs by Western blot analysis; type: functional, cell-based; method in brief: as §2
[8] = Cell cycle arrest in human Mahlavu cells assessed as accumulation at subG1/G0 phase at IC50 after 72 hrs by propidium iodide staining-based Muse cell cycle analyzer; type: functional
[9] = Cytotoxicity against human Mahlavu cells assessed as inhibition of cell proliferation after 72 hrs by sulforhodamine B assay; type: functional, cell-based; method in brief: as §3
[10] = Cytotoxicity against human Hep3B cells assessed as inhibition of cell proliferation after 72 hrs by sulforhodamine B assay; type: functional, cell-based, Hep 3B2; method in brief: as §3
[11] = Selectivity index, ratio of CC50 for human Huh7.5 cells to EC50 for HCV genotype 1b infected in Huh7/Rep-Feo1b cells; set-up: species or system Huh-7
Method in brief: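 Selectivity index taken as the ratio of CC50 (MTS assay, parental Huh7.5 cells) to EC50 (dose-response curves at 8-10 concentrations, Huh7/Rep-Feo1b luciferase replicon, 42 h treatment).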

Huh-7 [12] = assay: Induction of apoptosis in human HuH7 cells assessed as DNA fragmentation at IC50 after 72 hrs by hoechst 33258 staining based fluorescence microscopy; type: functional, cell-based
HepG2 = assay: Cytotoxicity against human HepG2 cells assessed as inhibition of cell proliferation after 72 hrs by sulforhodamine B assay; type: functional, cell-based; method in brief: as §3
[13] = Cytotoxicity against human HuH7 cells assessed as inhibition of cell proliferation after 72 hrs by sulforhodamine B assay; type: functional, cell-based, Huh-7; method in brief: as §3
[14] = Cytotoxicity against human SNU475 cells assessed as inhibition of cell proliferation after 72 hrs by sulforhodamine B assay; type: functional, cell-based, SNU-475; method in brief: as §3

| inhibition (Hepacivirus hominis) | SMILES | inhibition at 50 µM (Hepatitis C virus [1]) | CC50 at 42 h [2] | inhibition at 50 µM (Hepatitis C virus [3]) | EC50 (Hepatitis C virus [6]) | Ratio CC50/EC50 [11] | also measured |
| --- | --- | --- | --- | --- | --- | --- | --- |
| inactive | CCc1ccc(/C=N/NC(=O)c2cc(-c3ccc(F)cc3F)ccc2O)s1 | 96% | > 50 µM | 65% | – | – | – |
| inactive | O=C(N/N=C/c1ccccn1)c1cc(-c2ccc(F)cc2F)ccc1O | 90% | > 100 µM | 79% | 3.9 µM | >25.6 | Activity (Huh-7 [4]): Active; Activity (Huh-7 [5]): inactive; IC50 [7]: 9.29 µM; Activity (Mahlavu): Active; Activity [8]: Active; IC50 [9]: 4.74 µM; IC50 ([10]; Homo sapiens, Hep3B, 72 h, read-out: IC50): 16.2 µM; Activity (Huh-7 [12]): Active; IC50 (HepG2; Homo sapiens, HepG2, 72 h, read-out: IC50): 10.3 µM; IC50 ([13]; Homo sapiens, Huh-7, 72 h, read-out: IC50): 10 µM; IC50 ([14]; Homo sapiens, SNU-475, 72 h, read-out: IC50): 8.33 µM |
| inactive | O=C(N/N=C/c1ccc2ccccc2c1)c1cc(-c2ccc(F)cc2F)ccc1O | 58% | > 100 µM | 65% | – | – | – |
| inactive | O=C(N/N=C/c1c(F)cccc1F)c1cc(-c2ccc(F)cc2F)ccc1O | 72% | > 100 µM | 69% | – | – | – |
| 17% | O=C(N/N=C/c1cccs1)c1cc(-c2ccc(F)cc2F)ccc1O | 98% | > 50 µM | 91% | 15.6 µM | >3.2 | – |
| 7% | O=C(N/N=C/c1ccccc1Cl)c1cc(-c2ccc(F)cc2F)ccc1O | 78% | < 50 µM | 90% | – | – | – |
| 7% | O=C(N/N=C/c1ccncc1)c1cc(-c2ccc(F)cc2F)ccc1O | 23% | > 50 µM | 33% | – | – | – |
| 12% | O=C(N/N=C/c1ccc(C(F)(F)F)cc1)c1cc(-c2ccc(F)cc2F)ccc1O | 99% | < 50 µM | 86% | – | – | – |
| 18% | O=C(N/N=C/c1cccc(C(F)(F)F)c1)c1cc(-c2ccc(F)cc2F)ccc1O | 99% | < 50 µM | 87% | – | – | – |
| 8% | O=C(N/N=C/c1cccnc1)c1cc(-c2ccc(F)cc2F)ccc1O | 88% | > 200 µM | 83% | 8.1 µM | >24.7 | – |
| 8% | Cc1ccc(/C=N/NC(=O)c2cc(-c3ccc(F)cc3F)ccc2O)s1 | 95% | > 50 µM | 64% | – | – | – |
| 9% | O=C(N/N=C/c1cccc(Br)c1)c1cc(-c2ccc(F)cc2F)ccc1O | 92% | < 50 µM | 81% | – | – | – |
| 11% | O=C(N/N=C/c1c(F)cccc1Cl)c1cc(-c2ccc(F)cc2F)ccc1O | 74% | > 50 µM | 83% | 3.9 µM | >12.8 | – |
| inactive | O=C(N/N=C/c1ccc2c(c1)OC(F)(F)O2)c1cc(-c2ccc(F)cc2F)ccc1O | 95% | < 50 µM | 65% | – | – | – |
| inactive | N#Cc1ccc(/C=N/NC(=O)c2cc(-c3ccc(F)cc3F)ccc2O)cc1 | 82% | > 200 µM | 77% | 11.8 µM | >16.9 | – |
| inactive | O=C(N/N=C/c1c(Cl)cccc1Cl)c1cc(-c2ccc(F)cc2F)ccc1O | 96% | < 50 µM | 72% | – | – | – |
| 14% | O=C(N/N=C/c1cccc(Oc2ccccc2)c1)c1cc(-c2ccc(F)cc2F)ccc1O | 99% | < 50 µM | 92% | – | – | – |
| – | O=C(O)c1cc(-c2ccc(F)cc2F)ccc1O [DIFLUNISAL] | – | – | – | – | – | Activity (Huh-7 [4]): inactive; IC50 [7]: 29.8 µM; IC50 [9]: 51.7 µM; IC50 ([10]; hep 3b2): Not Active; Activity (Huh-7 [12]): inactive; IC50 (HepG2; hepg2): Not Active; IC50 ([13]; huh-7): Not Active; IC50 ([14]; snu-475): Not Active |
| inactive | O=C(N/N=C/c1ccc(Cl)c(Cl)c1)c1cc(-c2ccc(F)cc2F)ccc1O | 95% | < 50 µM | 66% | – | – | – |
| inactive | O=C(N/N=C/c1cccc2ccccc12)c1cc(-c2ccc(F)cc2F)ccc1O | 70% | > 200 µM | 79% | 16.5 µM | >6.1 | – |
